Assay results: ChEMBL document CHEMBL1155539, “Discovery of 4-[1-[([1-[4-(trifluoromethyl)benzyl]-1H-indol-7-yl]carbonyl)amino]cyclopropyl]benzoic acid (MF-766), a highly potent and selective EP4 antagonist for treating inflammatory pain” (Bioorg Med Chem Lett, 2010)

Legend:
[1] = molecular target: T1, Prostaglandin D2 receptor 2 (Homo sapiens, UniProt Q9Y5Y4); assay: Displacement of [3H]PGD2 from human Prostanoid DP2 receptor expressed in HEK293-EBNA cells after 60 mins by scintillation counting; type: cell-based
T1 sequence (Q9Y5Y4 whole entry): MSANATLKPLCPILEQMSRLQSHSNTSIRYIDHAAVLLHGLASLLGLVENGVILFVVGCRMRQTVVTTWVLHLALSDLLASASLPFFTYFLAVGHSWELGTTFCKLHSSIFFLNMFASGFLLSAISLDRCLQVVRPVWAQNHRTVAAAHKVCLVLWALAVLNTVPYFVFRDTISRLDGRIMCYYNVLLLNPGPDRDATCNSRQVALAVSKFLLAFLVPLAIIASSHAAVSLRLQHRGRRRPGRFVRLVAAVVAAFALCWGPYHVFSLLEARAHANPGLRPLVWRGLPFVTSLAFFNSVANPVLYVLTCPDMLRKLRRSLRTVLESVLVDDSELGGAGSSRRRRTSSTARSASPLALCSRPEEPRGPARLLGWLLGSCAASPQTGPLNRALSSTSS

Prostacyclin receptor = Prostacyclin receptor (Homo sapiens, UniProt P43119); assay: Displacement of [3H]iloprost from human prostanoid IP receptor expressed in HEK293-EBNA cells after 60 mins by scintillation counting; type: cell-based
Thromboxane A2 receptor = molecular target: T2, Thromboxane A2 receptor (Homo sapiens, UniProt P21731); assay: Displacement of [3H]SQ-29548 from human prostanoid TP receptor expressed in HEK293-EBNA cells after 60 mins by scintillation counting; type: cell-based
T2 sequence (P21731 whole entry): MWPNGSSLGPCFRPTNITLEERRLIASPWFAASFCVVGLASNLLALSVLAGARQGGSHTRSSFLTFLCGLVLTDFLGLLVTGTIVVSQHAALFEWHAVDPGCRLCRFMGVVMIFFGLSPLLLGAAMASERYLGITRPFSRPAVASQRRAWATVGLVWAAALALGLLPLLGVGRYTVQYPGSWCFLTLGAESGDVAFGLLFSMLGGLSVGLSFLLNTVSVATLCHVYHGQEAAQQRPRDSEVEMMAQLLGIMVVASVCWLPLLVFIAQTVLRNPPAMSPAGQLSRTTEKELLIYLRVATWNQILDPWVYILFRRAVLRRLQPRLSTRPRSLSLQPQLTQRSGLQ

[2] = molecular target: T3, Prostaglandin E2 receptor EP4 subtype (Homo sapiens, UniProt P35408); assay: Displacement of [3H]PGE2 from human prostanoid EP4 receptor expressed in HEK293-EBNA cells after 60 mins by scintillation counting in presence of 10% human serum; type: cell-based
[3] = molecular target: T3, Prostaglandin E2 receptor EP4 subtype; assay: Antagonist activity at human prostanoid EP4 receptor expressed in HEK293 cells assessed as inhibition of PGE2-induced cAMP accumulation by scintillation proximity assay in presence of 10% human serum; type: functional, cell-based
[4] = molecular target: T3, Prostaglandin E2 receptor EP4 subtype; assay: Antagonist activity at prostanoid EP4 receptor in human whole blood assessed as inhibition of TNF-alpha-induced IP-10 release in presence EP4 agonist L-000902688; type: functional, tissue-based
Hepatocyte [5] = assay: Metabolic stability in human hepatocytes; type: ADME, cell-based
[6] = Metabolic stability in dog hepatocytes; type: ADME, cell-based, Canis lupus familiaris, Hepatocyte
[7] = Volume of distribution in Sprague-Dawley rat at 5 mg/kg, iv and 20 mg/kg, po; type: ADME, organism-based; details: in vivo
How it was run: (§1)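 Sprague-Dawley rats dosed iv at 5 mg/kg and po at 20 mg/kg. The iv group was n = 2 males given the free acid in 60% PEG 200 at 1 mL/kg. PK parameters were derived from plasma levels.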

[8] = AUC (0 to 24 hrs) in Sprague-Dawley rat at 20 mg/kg, po; type: ADME, organism-based; set-up: time < 24 hr, dose 20 mg/kg, route oral; details: plasma; how it was run: as §1
Hepatocyte [9] = assay: Oxidative metabolism in rat hepatocytes assessed as protein covalent binding after 2 hrs; type: ADME, cell-based
How it was run: (§2)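 [3H]-labelled compound incubated with fresh rat or human hepatocytes for 2 h. Covalent protein binding was expressed as pmol-equiv/mg protein, and samples were checked for tritium loss by HPLC with radiometric detection.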

Hepatocyte [10] = assay: Oxidative metabolism in human hepatocytes assessed as protein covalent binding after 2 hrs; type: ADME, cell-based; how it was run: as §2
[11] = Drug level in complete Freund's adjuvant challenged rat administered daily once 9 days after adjuvant challenge measured on day 18 after 24 hrs post dose; type: ADME, organism-based; details: in vivo, read-out: Drug uptake
How it was run: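 In a separate rat AIA experiment with daily dosing, plasma drug levels were measured 2 h and 24 h after the final dose.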

[12] = molecular target: T3, Prostaglandin E2 receptor EP4 subtype; assay: Displacement of [3H]PGE2 from human prostanoid EP4 receptor expressed in HEK293-EBNA cells after 60 mins by scintillation counting; type: cell-based
[13] = molecular target: T4, Prostaglandin E2 receptor EP1 subtype (Homo sapiens, UniProt P34995); assay: Displacement of [3H]PGE2 from human prostanoid EP1 receptor expressed in HEK293-EBNA cells after 60 mins by scintillation counting; type: cell-based
T4 sequence (P34995 whole entry): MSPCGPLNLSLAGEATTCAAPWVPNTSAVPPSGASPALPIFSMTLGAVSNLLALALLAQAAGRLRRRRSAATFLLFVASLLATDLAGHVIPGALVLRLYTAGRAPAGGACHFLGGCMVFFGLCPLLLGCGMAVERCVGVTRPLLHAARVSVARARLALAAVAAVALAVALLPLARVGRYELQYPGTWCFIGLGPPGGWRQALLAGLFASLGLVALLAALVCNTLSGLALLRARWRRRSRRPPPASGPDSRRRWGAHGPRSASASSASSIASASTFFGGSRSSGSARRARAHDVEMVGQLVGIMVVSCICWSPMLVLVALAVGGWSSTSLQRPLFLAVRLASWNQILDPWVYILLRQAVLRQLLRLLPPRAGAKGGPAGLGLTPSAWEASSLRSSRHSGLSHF

[14] = molecular target: Prostaglandin E2 receptor EP2 subtype (Homo sapiens, UniProt P43116); assay: Displacement of [3H]PGE2 from human prostanoid EP2 receptor expressed in HEK293-EBNA cells after 60 mins by scintillation counting; type: cell-based
[15] = molecular target: T5, Prostaglandin E2 receptor EP3 subtype (Homo sapiens, UniProt P43115); assay: Displacement of [3H]PGE2 from human prostanoid EP3 receptor expressed in HEK293-EBNA cells after 60 mins by scintillation counting; type: cell-based
T5 sequence (P43115 whole entry): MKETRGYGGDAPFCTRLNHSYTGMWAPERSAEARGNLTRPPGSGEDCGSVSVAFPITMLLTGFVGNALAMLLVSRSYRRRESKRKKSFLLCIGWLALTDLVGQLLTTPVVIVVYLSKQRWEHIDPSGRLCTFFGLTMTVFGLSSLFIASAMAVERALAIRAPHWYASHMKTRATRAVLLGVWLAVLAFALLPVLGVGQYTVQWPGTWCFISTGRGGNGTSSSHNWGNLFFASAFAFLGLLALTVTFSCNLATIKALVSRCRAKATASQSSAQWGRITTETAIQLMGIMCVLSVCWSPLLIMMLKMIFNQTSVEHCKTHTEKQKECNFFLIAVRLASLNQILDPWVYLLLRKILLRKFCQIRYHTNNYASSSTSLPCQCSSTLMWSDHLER

[16] = Elimination half life in Beagle dog at 1 mg/kg, iv and 4 mg/kg, po; details: in vivo, read-out: beta t1/2 (converted)
[17] = Volume of distribution in Beagle dog at 1 mg/kg, iv and 4 mg/kg, po; details: in vivo

T3 sequence (P35408 whole entry): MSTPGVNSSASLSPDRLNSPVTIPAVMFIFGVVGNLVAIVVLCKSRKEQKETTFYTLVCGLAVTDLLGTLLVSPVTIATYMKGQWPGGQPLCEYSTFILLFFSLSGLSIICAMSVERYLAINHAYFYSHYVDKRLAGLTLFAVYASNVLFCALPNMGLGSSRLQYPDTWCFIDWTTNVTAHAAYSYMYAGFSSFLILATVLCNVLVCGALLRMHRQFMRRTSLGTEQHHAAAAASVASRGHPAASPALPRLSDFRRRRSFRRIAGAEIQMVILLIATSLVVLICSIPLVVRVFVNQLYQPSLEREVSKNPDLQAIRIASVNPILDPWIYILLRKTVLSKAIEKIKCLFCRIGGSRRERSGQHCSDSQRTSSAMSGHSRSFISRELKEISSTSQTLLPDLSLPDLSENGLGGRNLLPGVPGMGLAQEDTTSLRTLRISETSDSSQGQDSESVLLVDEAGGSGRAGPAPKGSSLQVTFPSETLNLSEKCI
Chain of Prostaglandin E2 receptor EP2 subtype (P43116 whole entry): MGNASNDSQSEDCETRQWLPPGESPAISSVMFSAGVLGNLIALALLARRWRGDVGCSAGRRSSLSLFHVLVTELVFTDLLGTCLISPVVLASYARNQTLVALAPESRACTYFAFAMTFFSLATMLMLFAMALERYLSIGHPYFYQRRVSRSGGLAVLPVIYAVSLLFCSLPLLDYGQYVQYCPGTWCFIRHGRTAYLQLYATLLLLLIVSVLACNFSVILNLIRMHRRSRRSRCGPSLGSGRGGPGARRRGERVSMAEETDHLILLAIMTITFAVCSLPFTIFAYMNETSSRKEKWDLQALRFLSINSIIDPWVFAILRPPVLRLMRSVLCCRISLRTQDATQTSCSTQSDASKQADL
Chain of Prostacyclin receptor (P43119 whole entry): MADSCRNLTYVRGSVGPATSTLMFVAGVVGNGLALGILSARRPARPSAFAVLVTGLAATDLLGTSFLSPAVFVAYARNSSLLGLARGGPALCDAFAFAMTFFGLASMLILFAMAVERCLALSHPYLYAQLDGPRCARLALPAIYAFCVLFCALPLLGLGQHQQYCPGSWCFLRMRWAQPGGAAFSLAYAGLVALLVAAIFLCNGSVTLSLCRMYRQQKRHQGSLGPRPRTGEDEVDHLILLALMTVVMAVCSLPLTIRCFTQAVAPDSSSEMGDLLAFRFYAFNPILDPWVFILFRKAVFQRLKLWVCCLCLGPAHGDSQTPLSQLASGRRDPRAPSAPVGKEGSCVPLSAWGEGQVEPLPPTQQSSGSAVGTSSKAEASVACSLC

Ki [1]: > 21 µM
Ki (Prostacyclin receptor): > 22 µM
Ki (Thromboxane A2 receptor): 6.7 µM
Ki [2]: 0.00034 µM
IC50 [3]: 0.0018 µM
IC50 [4]: 0.0095 µM
Stability (Hepatocyte [5]): Stable
Stability [6]: Stable
Vd [7]: 1 L/kg
AUC(0-t) at 24 h [8]: 150 µM·h
Activity (Hepatocyte [9]): 61 pmolequiv/mg
Activity (Hepatocyte [10]): 50 pmolequiv/mg
concentration at 24 h [11]: 3.1 nM
Ki [12]: 0.00023 µM
Ki [13]: 20 µM
Ki [14]: 8 µM
Ki [15]: 7.4 µM
half-life [16]: 2.6 h
Vd [17]: 0.8 L/kg
SMILES: O=C(O)c1ccc(C2(NC(=O)c3cccc4ccn(Cc5ccc(C(F)(F)F)cc5)c34)CC2)cc1
